According to ChEMBL document CHEMBL3112550, “Specific features of HIV-1 integrase inhibition by bisphosphonate derivatives” (Eur J Med Chem, 2014):
Active and inactive are the calls of the source. The rule behind the calls is not given here.

How the values were obtained:
[1] = target: Human immunodeficiency virus type 1 integrase (Human immunodeficiency virus 1) (UniProt Q7ZJM1); assay: Inhibition of HIV-1 integrase expressed in Escherichia coli using [32P]-labeled U5B/U5A DNA as substrate assessed as inhibition of 3'-processing reaction up to 250 uM after 2 hrs by PAGE analysis in presence of Mg2+
Summary of the method: (§1)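 3'-Processing: 32P-labeled U5B/U5A (3 nM) with IN (100 nM) in buffer A (20 mM HEPES pH 7.2, 7.5 mM MgCl2 or MnCl2, 1 mM DTT), increasing inhibitor, 37°C, 2 h; stopped with EDTA solution, phenol–chloroform extracted, ethanol precipitated, resolved on denaturing 20% PAGE, phosphorimager-quantified.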

[2] = target: T1, Human immunodeficiency virus type 1 integrase (Human immunodeficiency virus 1, UniProt Q7ZJM1); assay: Inhibition of HIV-1 GST-tagged integrase-His6-tagged LEDGF complex expressed in Escherichia coli BL21(DE3) using [32P]-labeled U5B/U5A DNA as substrate assessed as inhibition of 3'-processing reaction after 2 hrs by PAGE analysis in presence of Mg2+
Summary of the method: (§2)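 IN/LEDGF complex (IN combined with 50 nM LEDGF) processing 32P-labeled U5B/U5A (3 nM) in buffer A (20 mM HEPES pH 7.2, 7.5 mM MgCl2 or MnCl2, 1 mM DTT) with increasing inhibitor, 37°C, 2 h; products separated by denaturing 20% PAGE and quantified by phosphorimaging.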

[3] = target: T1, Human immunodeficiency virus type 1 integrase; assay: Inhibition of HIV-1 integrase expressed in Escherichia coli using [32P]-labeled U5B-2/U5A DNA as substrate assessed as inhibition of strand transfer reaction after 2 hrs by PAGE analysis in presence of Mn2+
Summary of the method: (§3)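 Strand transfer: 32P-labeled U5B-2/U5A duplex (10 nM) with IN (100 nM) in buffer A (20 mM HEPES pH 7.2, 7.5 mM MgCl2 or MnCl2, 1 mM DTT), increasing inhibitor, 37°C, 2 h. EDTA-containing stop solution, phenol–chloroform extraction, ethanol precipitation, denaturing 20% PAGE, phosphorimager quantification of reaction efficiency.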

[4] = target: T1, Human immunodeficiency virus type 1 integrase; assay: Inhibition of HIV-1 integrase expressed in Escherichia coli using [32P]-labeled U5B-2/U5A DNA as substrate assessed as inhibition of strand transfer reaction after 2 hrs by PAGE analysis in presence of Mg2+; summary of the method: as §3
[5] = target: T1, Human immunodeficiency virus type 1 integrase; assay: (§4) Inhibition of HIV-1 integrase expressed in Escherichia coli using [32P]-labeled U5B/U5A DNA as substrate assessed as inhibition of 3'-processing reaction after 2 hrs by PAGE analysis in presence of Mg2+; summary of the method: as §1
[6] = target: T1, Human immunodeficiency virus type 1 integrase; assay: Displacement of [32P]-labeled U5B/U5A DNA from HIV-1 integrase expressed in Escherichia coli in presence of Mg2+
Summary of the method: (§5)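 DRaCALA binding: 32P-labeled U5B/U5A (3 nM) with IN in buffer A (20 mM HEPES pH 7.2, 7.5 mM MgCl2 or MnCl2, 1 mM DTT), compound 0–500 μM, 25°C for 20 min; mixture spotted on nitrocellulose membrane, bound DNA quantified by phosphorimaging.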

[7] = target: T1, Human immunodeficiency virus type 1 integrase; assay: Displacement of [32P]-labeled U5B/U5A DNA from HIV-1 integrase expressed in Escherichia coli in presence of Mn2+; summary of the method: as §5
[8] = target: T1, Human immunodeficiency virus type 1 integrase; assay: Inhibition of HIV-1 integrase expressed in Escherichia coli using [32P]-labeled U5B/U5A DNA as substrate assessed as inhibition of 3'-processing reaction after 2 hrs by PAGE analysis in presence of Mn2+; summary of the method: as §1
[9] = target: Human immunodeficiency virus type 1 integrase (Human immunodeficiency virus 1, UniProt Q7ZJM1, E92Q); assay: Inhibition of HIV-1 integrase E92Q mutant expressed in Escherichia coli using [32P]-labeled U5B/U5A DNA as substrate assessed as inhibition of 3'-processing reaction after 2 hrs by PAGE analysis in presence of Mg2+
Summary of the method: (§6)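 3'-processing: 32P-labelled U5B/U5A duplex mimicking the HIV-1 U5 LTR end (3 nM) incubated with integrase (100 nM) in 20 mM HEPES pH 7.2, 7.5 mM MgCl2, 1 mM DTT, with increasing inhibitor concentrations, 37°C, 2 h. Stopped with EDTA, phenol-chloroform extracted, ethanol precipitated. Products resolved on denaturing 20% PAGE, phosphorimaged, reaction efficiency quantified.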

[10] = target: Human immunodeficiency virus type 1 integrase (Human immunodeficiency virus 1, UniProt Q7ZJM1, N155H); assay: Inhibition of HIV-1 integrase N155H mutant expressed in Escherichia coli using [32P]-labeled U5B/U5A DNA as substrate assessed as inhibition of 3'-processing reaction after 2 hrs by PAGE analysis in presence of Mg2+; summary of the method: as §6
[11] = target: Human immunodeficiency virus type 1 integrase (Human immunodeficiency virus 1, UniProt Q7ZJM1, G140S); assay: Inhibition of HIV-1 integrase G140S mutant expressed in Escherichia coli using [32P]-labeled U5B/U5A DNA as substrate assessed as inhibition of 3'-processing reaction after 2 hrs by PAGE analysis in presence of Mg2+; summary of the method: as §6
[12] = target: Human immunodeficiency virus type 1 integrase (Human immunodeficiency virus 1, UniProt Q7ZJM1, E138K); assay: Inhibition of HIV-1 integrase E138K mutant expressed in Escherichia coli using [32P]-labeled U5B/U5A DNA as substrate assessed as inhibition of 3'-processing reaction after 2 hrs by PAGE analysis in presence of Mg2+; summary of the method: as §6
[13] = target: T1, Human immunodeficiency virus type 1 integrase; assay: Non-competitive inhibition of HIV-1 integrase expressed in Escherichia coli using [32P]-labeled U5B/U5A DNA as substrate after 1 hr by double-reciprocal plot analysis in presence of Mn2+
Summary of the method: (§7)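 Kinetics: IN (100 nM) incubated with 32P-labeled U5B/U5A (2.5–12.5 nM) plus inhibitor (0–39 μM or 0–15 μM, depending on compound) in buffer A (20 mM HEPES pH 7.2, 7.5 mM MgCl2 or MnCl2, 1 mM DTT), 1 h, 37°C. Initial 3'-processing rate vs substrate concentration at varied inhibitor levels plotted double-reciprocally; Km and KI calculated from the fitted inhibition model.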

[14] = target: T1, Human immunodeficiency virus type 1 integrase; assay: Non-competitive inhibition of HIV-1 integrase expressed in Escherichia coli using [32P]-labeled U5B/U5A DNA as substrate after 1 hr by double-reciprocal plot analysis in presence of Mg2+; summary of the method: as §7
[15] = target: Human immunodeficiency virus type 1 integrase (Human immunodeficiency virus 1) (UniProt Q7ZJM1); assay: Ratio of IC50 for HIV-1 integrase-mediated 3'-processing reaction in presence of Mg2+ to IC50 for HIV-1 integrase-mediated strand transfer reaction in presence of Mg2+
[16] = target: T1, Human immunodeficiency virus type 1 integrase; assay: Inhibition of HIV-1 GST-tagged integrase-His6-tagged LEDGF complex expressed in Escherichia coli BL21(DE3) using [32P]-labeled U5B/U5A DNA as substrate assessed as inhibition of 3'-processing reaction after 2 hrs by PAGE analysis in presence of Mn2+; summary of the method: as §2
[17] = target: T1, Human immunodeficiency virus type 1 integrase; assay: Competitive inhibition of HIV-1 integrase expressed in Escherichia coli using [32P]-labeled U5B/U5A DNA as substrate after 1 hr by double-reciprocal plot analysis in presence of Mg2+; summary of the method: as §7
[18] = target: Human immunodeficiency virus type 1 integrase (Human immunodeficiency virus 1) (UniProt Q7ZJM1); assay: Inhibition of HIV-1 integrase expressed in Escherichia coli using [32P]-labeled U5B/U5A DNA as substrate assessed as inhibition of 3'-processing reaction up to 500 uM after 2 hrs by PAGE analysis in presence of Mg2+; summary of the method: as §6
[19] = target: Human immunodeficiency virus type 1 integrase (Human immunodeficiency virus 1) (UniProt Q7ZJM1); assay: as §4; summary of the method: as §1

Sequence of Human immunodeficiency virus type 1 integrase (Human immunodeficiency virus 1) (Q7ZJM1 as listed by the source): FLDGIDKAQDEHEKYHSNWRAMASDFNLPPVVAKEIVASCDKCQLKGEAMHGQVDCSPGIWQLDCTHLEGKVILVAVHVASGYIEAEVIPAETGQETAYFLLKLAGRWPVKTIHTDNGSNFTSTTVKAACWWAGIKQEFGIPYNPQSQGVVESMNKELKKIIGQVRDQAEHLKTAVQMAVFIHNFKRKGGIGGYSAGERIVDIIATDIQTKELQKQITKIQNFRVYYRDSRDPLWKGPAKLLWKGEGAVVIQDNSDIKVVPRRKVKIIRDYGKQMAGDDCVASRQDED
T1 sequence (Q7ZJM1 whole entry): as the sequence (Q7ZJM1 as listed by the source) above
Sequence of Human immunodeficiency virus type 1 integrase (Human immunodeficiency virus 1, UniProt Q7ZJM1, E92Q) (Q7ZJM1 entry or part of it E92Q): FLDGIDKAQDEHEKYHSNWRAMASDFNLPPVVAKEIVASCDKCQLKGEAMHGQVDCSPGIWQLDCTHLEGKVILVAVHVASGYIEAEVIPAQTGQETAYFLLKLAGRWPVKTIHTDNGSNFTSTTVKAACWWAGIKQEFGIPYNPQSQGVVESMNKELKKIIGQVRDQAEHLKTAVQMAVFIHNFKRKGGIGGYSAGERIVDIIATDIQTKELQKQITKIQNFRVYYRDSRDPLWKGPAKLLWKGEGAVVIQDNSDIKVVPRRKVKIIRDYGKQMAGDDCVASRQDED
Sequence of Human immunodeficiency virus type 1 integrase (Human immunodeficiency virus 1, UniProt Q7ZJM1, E138K) (Q7ZJM1 entry or part of it E138K): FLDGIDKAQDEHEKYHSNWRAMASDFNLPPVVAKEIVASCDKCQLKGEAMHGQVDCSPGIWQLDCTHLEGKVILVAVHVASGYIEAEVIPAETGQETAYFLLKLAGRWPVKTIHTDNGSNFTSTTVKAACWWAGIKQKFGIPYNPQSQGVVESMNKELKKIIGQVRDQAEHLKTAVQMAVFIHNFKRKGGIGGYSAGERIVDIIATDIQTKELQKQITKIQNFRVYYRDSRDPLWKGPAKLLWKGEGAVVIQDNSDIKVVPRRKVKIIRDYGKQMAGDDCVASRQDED
Sequence of Human immunodeficiency virus type 1 integrase (Human immunodeficiency virus 1, UniProt Q7ZJM1, G140S) (Q7ZJM1 entry or part of it G140S): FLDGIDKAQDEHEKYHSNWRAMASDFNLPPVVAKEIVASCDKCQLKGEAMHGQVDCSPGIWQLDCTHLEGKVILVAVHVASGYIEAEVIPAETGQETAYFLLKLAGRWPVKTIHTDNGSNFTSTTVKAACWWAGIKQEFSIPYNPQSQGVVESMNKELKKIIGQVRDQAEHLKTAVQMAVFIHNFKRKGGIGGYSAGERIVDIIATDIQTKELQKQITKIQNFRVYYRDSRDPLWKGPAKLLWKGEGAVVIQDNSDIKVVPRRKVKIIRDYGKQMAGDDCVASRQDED
Sequence of Human immunodeficiency virus type 1 integrase (Human immunodeficiency virus 1, UniProt Q7ZJM1, N155H) (Q7ZJM1 entry or part of it N155H): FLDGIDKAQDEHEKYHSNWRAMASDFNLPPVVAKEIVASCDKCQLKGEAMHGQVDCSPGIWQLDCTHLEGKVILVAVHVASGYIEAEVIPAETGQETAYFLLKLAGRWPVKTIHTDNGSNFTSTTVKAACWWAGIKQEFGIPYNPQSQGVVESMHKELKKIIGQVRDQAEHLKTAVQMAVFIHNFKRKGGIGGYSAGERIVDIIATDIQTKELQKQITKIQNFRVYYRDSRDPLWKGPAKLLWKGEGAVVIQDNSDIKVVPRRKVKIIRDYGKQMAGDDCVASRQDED

O=P(O)(O)C(O)(C[n+]1cccc(O)c1)P(=O)(O)O
inhibition [1]: inactive

NC(Cc1ccc(Cl)c(Cl)c1)(P(=O)(O)O)P(=O)(O)O
IC50 [2]: 7 µM | IC50 [3]: 2 µM | IC50 [4]: 3 µM | IC50 [5]: 7 µM | IC50 [6]: > 256 µM | IC50 [7]: > 500 µM | IC50 [8]: 2 µM | IC50 [9]: 7 µM | IC50 [10]: 7 µM | IC50 [11]: 7 µM | IC50 [12]: 7 µM | Ki [13]: 1 µM | Ki [14]: 2 µM | Ratio IC50 [15]: 2 | IC50 [16]: 2 µM

O=P(O)(O)C(Cc1ccc(Cl)c(Cl)c1)(Cc1ccc(Cl)c(Cl)c1)P(=O)(O)O
IC50 [3]: 0.8 µM | IC50 [4]: 16 µM | IC50 [5]: 20 µM | IC50 [6]: 100 µM | IC50 [7]: > 500 µM | IC50 [8]: 0.8 µM

NC(Cc1ccccc1)(P(=O)(O)O)P(=O)(O)O
inhibition [1]: inactive

O=P(O)(O)C(O)(Cc1ccc(Cl)c(Cl)c1)P(=O)(O)O
IC50 [2]: > 250 µM | IC50 [3]: 4 µM | IC50 [4]: 45 µM | IC50 [5]: 35 µM | IC50 [6]: 150 µM | IC50 [7]: > 500 µM | IC50 [8]: 5 µM | IC50 [9]: 35 µM | IC50 [10]: 35 µM | IC50 [11]: 35 µM | IC50 [12]: 35 µM | Ki [13]: 4.4 µM | Ki [17]: 38 µM | IC50 [16]: 4.5 µM

O=P(O)(O)C(O)(CCCCc1ccccc1)P(=O)(O)O
inhibition [1]: inactive

O=C(O)Cc1ccc(Cl)c(Cl)c1
inhibition [18]: inactive

O=P(O)(O)C(O)(Cc1ccc(Cl)cc1)P(=O)(O)O
IC50 [2]: > 250 µM | IC50 [3]: 6 µM | IC50 [4]: 42 µM | IC50 [5]: 20 µM | IC50 [6]: 70 µM | IC50 [7]: > 500 µM | IC50 [8]: 5 µM | IC50 [16]: 8 µM

O=P(O)(O)C(CNCCc1ccccc1)P(=O)(O)O
inhibition [19]: inactive

O=P(O)(O)Cc1ccc(Cl)c(Cl)c1
inhibition [18]: inactive

NC(C[n+]1ccccc1)(P(=O)(O)O)P(=O)(O)O
inhibition [1]: inactive

O=P(O)(O)C(O)(C[n+]1ccccc1)P(=O)(O)O
inhibition [1]: inactive

CCc1cccc[n+]1CC(O)(P(=O)(O)O)P(=O)(O)O
inhibition [1]: inactive

O=P(O)(O)C(Cc1ccc(Cl)c(Cl)c1)P(=O)(O)O
IC50 [2]: > 250 µM | IC50 [3]: 5 µM | IC50 [4]: 30 µM | IC50 [5]: 30 µM | IC50 [6]: 130 µM | IC50 [7]: > 500 µM | IC50 [8]: 5 µM | IC50 [16]: 6 µM

O=P(O)(O)C(O)(C[n+]1ccc(-c2ccccc2)cc1)P(=O)(O)O
inhibition [1]: inactive

O=P(O)(O)C(O)(CCc1ccccc1)P(=O)(O)O
inhibition [1]: inactive

O=P(O)(O)C(CNc1ccc(I)cc1)P(=O)(O)O
inhibition [19]: inactive

O=P(O)(O)C(CNc1ccccc1)P(=O)(O)O
inhibition [19]: inactive

O=P(O)(O)C(O)(Cc1ccccc1)P(=O)(O)O
inhibition [1]: inactive
